Assay results published in ChEMBL document CHEMBL4699631, “Antimalarial and anti-inflammatory activities of new chloroquine and primaquine hybrids: Targeting the blockade of malaria parasite transmission” (Bioorg Med Chem, 2020).
The source made the active and inactive calls. No cut-off for these calls is given here.

Columns and labels:
[1] = Cytotoxicity against monkey BGM cells assessed as reduction in cell viability incubated for 24 hrs by neutral red dye based assay; details: chlorocebus aethiops, read-out: MDL50
Summary of the method: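 BGM monkey kidney cells grown in RPMI 1640 with 10% heat-inactivated fetal serum and gentamicin, 5% CO2, 37 °C. Cells allowed to adhere for 24 h, then exposed to compounds at 1000–1 μg/mL for 24 h. Neutral red uptake for 3 h, formaldehyde/CaCl2 fix, alcohol-acetic acid elution, absorbance at 540 nm. Viability taken as percent of untreated cells after background subtraction. MLD50 derived from this.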

Plasmodium falciparum = test: Antimalarial activity against Plasmodium falciparum CQR (W2 clone) infected in human erythrocyte assessed as reduction in parasite growth incubated for 48 hrs by SYBR assay; format: functional, organism-based
Summary of the method: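 W2 parasites cultured in A+ human erythrocytes in RPMI 1640 with ALBUMAX II, candle jar, 37 °C. Rings synchronized with sorbitol, then exposed to serial dilutions at 0.5% parasitemia and 2% hematocrit for 48 h at 37 °C. Lysis buffer with SYBR Safe, 30 min in the dark, fluorescence read at ex 485 nm. IC50 from sigmoid curve fit against drug-free control.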

[2] = Selectivity index, ratio of MDL50 for monkey BGM cells to IC50 for Plasmodium falciparum CQR (W2 clone) infected in human Erythrocyte; format: toxicity
Summary of the method: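 SI calculated as MLD50 in BGM cells (neutral red, 24 h) divided by IC50 against P. falciparum W2 (SYBR, 48 h).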

[3] = Cytotoxicty against mouse J774.A1 cells assessed as cell viability at 50 uM incubated for 24 hrs by resazurin dye based assay (reference value: 100 %); details: read-out: Activity
Summary of the method: (§1)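 J774A.1 macrophages grown in DMEM with 10% FBS and 0.1% gentamycin, seeded at 1×10^5 cells/well. Exposed to compounds at 0, 12.5, 25, 50 or 100 μM for 24 h. Resazurin (10 μg/ml) added for 3 h, then fluorescence read. Run in triplicate. Viability given as percent of 0.2% DMSO-treated cells.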

[4] = Cytotoxicty against mouse J774.A1 cells assessed as cell viability at 25 uM incubated for 24 hrs by resazurin dye based assay (reference value: 100 %); details: read-out: Activity; summary of the method: as §1
[5] = Cytotoxicty against mouse J774.A1 cells assessed as cell viability at 12.5 uM incubated for 24 hrs by resazurin dye based assay (reference value: 100 %); details: read-out: Activity; summary of the method: as §1
[6] = Cytotoxicty against mouse J774.A1 cells assessed as cell viability at 100 uM incubated for 24 hrs by resazurin dye based assay (reference value: 100 %); details: read-out: Activity; summary of the method: as §1
J774.A1 [7] = test: Inhibition of LPS-induced NO production in mouse J774.A1 cells incubated for 24 hrs by Griess reagent based assay; format: functional, cell-based; details: dose microM 0.5-25, time 24.0 hrs
Summary of the method: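 Compounds made as 10 mM DMSO stocks and diluted in medium. J774A.1 cells pre-incubated with compounds at 25 μM for screening, or 0.5–25 μM for dose-response, with dexamethasone 1 μM or 0.2% DMSO as controls. Stimulated with LPS 37.5 ng/ml plus IFNγ 25 U/ml for 24 h at 37 °C, 5% CO2. Supernatant nitrite measured by Griess at 540 nm. Triplicate, mean ± SEM.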

J774.A1 [8] = test: Inhibition of LPS-induced TNFalpha production in mouse J774.A1 cells incubated for 24 hrs by ELISA; format: functional, cell-based; details: dose microM 0.5-25, time 24.0 hrs
Summary of the method: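 J774A.1 cells seeded at 2×10^6 cells/well. Pretreated with vehicle, dexamethasone 1 μM, or compounds at 0.5–25 μM. Stimulated with LPS 100 ng/ml for 24 h. Supernatants stored at −20 °C, then TNFα measured by sandwich ELISA in pg/mL. Triplicate, mean ± SEM.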

Plasmodium berghei [9] = test: Antimalarial activity against Plasmodium berghei NK65 infected in mouse assessed as parasite growth at 20 mg/kg, po administered for 3 days and measured on day 5 Giemsa staining based assay relative to control; format: functional; details: time 5 day
Summary of the method: (§2)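 P. berghei NK65 kept by weekly blood passage in mice. Mice inoculated i.p. with 1×10^6 infected erythrocytes, randomized after about 24 h into groups of five. Oral dosing once daily for three days, vehicle 3% DMSO in RPMI. Test compounds given at 25 mg/kg, CQ control at 20 mg/kg. Parasitemia read on Giemsa-stained thin smears on days 5 and 7 and expressed relative to untreated mice.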

Plasmodium berghei [10] = test: Antimalarial activity against Plasmodium berghei NK65 infected in mouse assessed as increase in mouse survival at 20 mg/kg, po administered for 3 days and observed for 7 days; format: functional, organism-based; details: time 7.0 day
Plasmodium berghei [11] = test: Antimalarial activity against Plasmodium berghei NK65 infected in mouse assessed as parasite growth at 20 mg/kg, po administered for 3 days and measured on day 7 Giemsa staining based assay relative to control; format: functional; details: time 7 day; summary of the method: as §2
Plasmodium berghei [12] = test: Antimalarial activity against Plasmodium berghei NK65 infected in mouse assessed as parasite growth at 25 mg/kg, po administered for 3 days and measured on day 5 Giemsa staining based assay relative to control; format: functional; details: time 5 day; summary of the method: as §2
Plasmodium berghei [13] = test: Antimalarial activity against Plasmodium berghei NK65 infected in mouse assessed as parasite growth at 25 mg/kg, po administered for 3 days and measured on day 7 Giemsa staining based assay; format: functional; details: time 7 day; summary of the method: as §2
Plasmodium berghei [14] = test: Antimalarial activity against Plasmodium berghei NK65 infected in mouse assessed as increase in mouse survival rate at 25 mg/kg, po administered for 3 days and observed for 7 days; format: functional, organism-based; details: time 7.0 day

Structure (SMILES)	CC50 at 24 h [1]	IC50 (Plasmodium falciparum)	selectivity ratio [2]	viability at 24 h, 50 µM [3]	viability at 24 h, 25 µM [4]	viability at 24 h, 12.5 µM [5]	viability at 24 h, 100 µM [6]	also measured
CC(=O)Nc1ccc(Br)cc1C(=O)C(=O)NCCCNc1ccnc2cc(Cl)ccc12	103 µM	0.38 µM	270	–	–	–	–	–
COc1cc(NC(C)CCCNC(=O)C(=O)c2cc(Br)ccc2NC(C)=O)c2ncccc2c1 (stereo unspecified)	309 µM	2.5 µM	> 100	75.5%	100%	100%	75.8%	–
CC(=O)Nc1ccccc1C(=O)C(=O)NCCNc1ccnc2cc(Cl)ccc12	261 µM	0.71 µM	> 300	–	–	–	–	–
CC(=O)Nc1ccc(C)cc1C(=O)C(=O)NCCCCNc1ccnc2cc(Cl)ccc12	–	0.84 µM	–	–	–	–	–	–
CC(=O)Nc1ccc(Cl)cc1C(=O)C(=O)NCCNc1ccnc2cc(Cl)ccc12	152 µM	0.52 µM	292	–	–	–	–	–
CC(=O)Nc1ccc(Cl)cc1C(F)(F)C(=O)NCCCNc1ccnc2cc(Cl)ccc12	654 µM	0.5 µM	> 1300	87.5%	95.5%	100%	10.4%	inhibition (J774.A1 [7]): Dose-dependent effect; inhibition (J774.A1 [8]): Dose-dependent effect
COc1cc(NC(C)CCCNC(=O)C(F)(F)c2cc(Br)ccc2NC(C)=O)c2ncccc2c1 (stereo unspecified)	> 1820 µM	3.5 µM	> 520	–	–	–	–	–
COc1cc(NC(C)CCCNC(=O)C(F)(F)c2ccccc2NC(C)=O)c2ncccc2c1 (stereo unspecified)	113 µM	25.5 µM	4	–	–	–	–	–
CC(=O)Nc1ccc(Cl)cc1C(=O)C(=O)NCCCCNc1ccnc2cc(Cl)ccc12	91.1 µM	3.18 µM	29	–	–	–	–	–
COc1cc(NC(C)CCCNC(=O)C(=O)c2cc(C)ccc2NC(C)=O)c2ncccc2c1 (stereo unspecified)	> 2160 µM	25.3 µM	> 80	–	–	–	–	–
COc1cc(NC(C)CCCNC(=O)C(=O)c2cc(Cl)ccc2NC(C)=O)c2ncccc2c1 (stereo unspecified)	164 µM	7.7 µM	> 20	77.6%	100%	100%	54.6%	–
COc1cc(NC(C)CCCNC(=O)C(F)(F)c2cc(C)ccc2NC(C)=O)c2ncccc2c1 (stereo unspecified)	–	20.7 µM	–	–	–	–	–	–
CC(=O)Nc1ccccc1C(F)(F)C(=O)NCCCCNc1ccnc2cc(Cl)ccc12	140 µM	2.7 µM	> 50	83.7%	100%	100%	10.4%	–
CC(=O)Nc1ccccc1C(F)(F)C(=O)NCCCNc1ccnc2cc(Cl)ccc12	99 µM	0.4 µM	> 250	91.5%	100%	100%	33.3%	–
CC(=O)Nc1ccc(C)cc1C(=O)C(=O)NCCCNc1ccnc2cc(Cl)ccc12	–	0.22 µM	–	–	–	–	–	–
CCN(CC)CCCC(C)Nc1ccnc2cc(Cl)ccc12 (stereo unspecified) [CHLOROQUINE]	457 µM	–	–	–	–	–	–	Activity (Plasmodium berghei [9]): 99%; Activity (Plasmodium berghei [10]): Active; Activity (Plasmodium berghei [11]): 99%
CC(=O)Nc1ccc(C)cc1C(=O)C(=O)NCCNc1ccnc2cc(Cl)ccc12	> 84 µM	0.49 µM	> 170	–	–	–	–	–
CC(=O)Nc1ccc(Cl)cc1C(=O)C(=O)NCCCNc1ccnc2cc(Cl)ccc12	30.9 µM	0.12 µM	258	82.7%	100%	100%	10.7%	inhibition (J774.A1 [7]): Dose-dependent effect; inhibition (J774.A1 [8]): Dose-dependent effect; Activity (Plasmodium berghei [12]): 0%; Activity (Plasmodium berghei [13]): 0%; Activity (Plasmodium berghei [14]): Active
CC(=O)Nc1ccccc1C(=O)C(=O)NCCCCNc1ccnc2cc(Cl)ccc12	124 µM	0.18 µM	> 700	83.4%	100%	98.4%	10.1%	inhibition (J774.A1 [8]): inactive; Activity (Plasmodium berghei [12]): 0%; Activity (Plasmodium berghei [13]): 2%
CC(=O)Nc1ccccc1C(=O)C(=O)NCCCNc1ccnc2cc(Cl)ccc12	91.7 µM	0.2 µM	> 400	89.1%	100%	100%	67.6%	Activity (Plasmodium berghei [12]): 0%; Activity (Plasmodium berghei [13]): 15%; Activity (Plasmodium berghei [14]): Active
COc1cc(NC(C)CCCNC(=O)C(=O)c2ccccc2NC(C)=O)c2ncccc2c1 (stereo unspecified)	–	26.8 µM	–	–	–	–	–	–
